Legend:
DNA gyrase = DNA gyrase (Escherichia coli, UniProt P0AES4+P0AES6); test: Compound evaluated in vitro for the ability to inhibit gyrase.; format: protein-complex assay; conditions: read-out: I50 (converted)
How it was run: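 DNA gyrase isolated from Escherichia coli H560 cells; inhibition given as I50.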

[1] = Compound evaluated in vitro against five gram-positive bacterial strains and geometric means of the minimum inhibitory concentrations (MIC) reported.; format: functional; design: unit not given here
How it was run: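 Geometric mean MIC across five Gram-positive strains, taken as antilog of the averaged log MIC values.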

[2] = Compound evaluated in vitro against five gram-negative bacterial strains and geometric means of the minimum inhibitory concentrations (MIC) reported.; format: functional; design: unit not given here
How it was run: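 Geometric mean MIC across five Gram-negative strains (E. coli H560, E. coli Vogel, Enterobacter cloacae MA 2646, Klebsiella pneumoniae MGH-2, Proteus rettgeri M1771). Mean taken as antilog of the averaged log MIC values.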

Escherichia coli [3] = test: In vivo protection against gram-negative Escherichia coli vogel in mouse after oral administration.; conditions: read-out: PD50
Escherichia coli [4] = test: In vivo protection against gram-negative Escherichia coli vogel in mouse after subcutaneous administration; conditions: sc, read-out: PD50
Streptococcus pneumoniae [5] = test: In vivo protection against gram-positive Streptococcus pneumonia (SV-1) in mouse after oral administration.; format: functional; conditions: read-out: PD50
Streptococcus pneumoniae [6] = test: In vivo protection against gram-positive Streptococcus pneumonia (SV-1) in mouse after subcutaneous administration; format: functional; conditions: sc, read-out: PD50

Row | Compound | IC50 (DNA gyrase) | MIC [1] | MIC [2] | ED50 (Escherichia coli [3]) | ED50 (Escherichia coli [4]) | ED50 (Streptococcus pneumoniae [5]) | ED50 (Streptococcus pneumoniae [6])
1 | NC1CCN(c2nc3c(cc2F)c(=O)c(C(=O)O)cn3C2CC2)CC1 | 8.66 µM | 0.23 | 0.11 | 4.6 mg/kg | 0.8 mg/kg | – | –
2 | O=C(O)c1cn(C2CC2)c2c(F)c(N3CCNCC3)c(F)cc2c1=O | – | 0.4 | 0.04 | 0.5 mg/kg | 0.3 mg/kg | 59 mg/kg | 29 mg/kg
3 | O=C(O)c1cn(C2CC2)c2nc(N3CCN4CCC3C4)c(F)cc2c1=O (configuration not stated) | 38.5 µM | 0.46 | 0.11 | 0.5 mg/kg | 0.3 mg/kg | 32 mg/kg | 20 mg/kg
4 | CCN[C@H]1C[C@H]2CC[C@@H](C1)N2c1nc2c(cc1F)c(=O)c(C(=O)O)cn2C1CC1 | 15.7 µM | 0.26 | 0.46 | 2.8 mg/kg | 2.8 mg/kg | 23 mg/kg | 16 mg/kg
5 | O=C(O)c1cn(C2CC2)c2c(F)c(N3CC4CCC3CN4)c(F)cc2c1=O (configuration not stated) | 16.8 µM | 0.3 | 0.09 | 2.9 mg/kg | 1.3 mg/kg | – | –
6 | Nc1c(F)c(N2C[C@H]3CC2CN3)c(F)c2c1c(=O)c(C(=O)O)cn2C1CC1 | 36.7 µM | 0.09 | 0.04 | 5 mg/kg | 1 mg/kg | > 100 mg/kg | 13 mg/kg
7 | Nc1c(F)c(N2CC3CCC2CN3)c(F)c2c1c(=O)c(C(=O)O)cn2C1CC1 (configuration not stated) | 14.1 µM | 0.06 | 0.06 | 3.6 mg/kg | 0.7 mg/kg | – | –
8 | CCN[C@@H]1C[C@H]2CC[C@@H](C1)N2c1cc2c(cc1F)c(=O)c(C(=O)O)cn2C1CC1 | 15.8 µM | 0.26 | 0.8 | 5.7 mg/kg | 2.3 mg/kg | 35 mg/kg | 23 mg/kg
9 | CCN[C@H]1C[C@H]2CC[C@@H](C1)N2c1c(F)cc2c(=O)c(C(=O)O)cn(C3CC3)c2c1F | 15.1 µM | 0.46 | 0.6 | > 12.5 mg/kg | 6.5 mg/kg | – | –
10 | O=C(O)c1cn(C2CC2)c2nc(N3C[C@H]4CC3CN4)c(F)cc2c1=O | 18.3 µM | 0.46 | 0.08 | 53 mg/kg | 37 mg/kg | – | –
11 | CN1CC2CCC1CN2c1nc2c(cc1F)c(=O)c(C(=O)O)cn2C1CC1 (configuration not stated) | 14.8 µM | 0.26 | 0.1 | 1.4 mg/kg | 1.1 mg/kg | – | –
12 | O=C(O)c1cn(C2CC2)c2c(F)c(N3C[C@H]4CC3CN4)c(F)cc2c1=O | 7.75 µM | 0.53 | 0.07 | 1.7 mg/kg | 0.4 mg/kg | > 100 mg/kg | 18.5 mg/kg
13 | CCN[C@@H]1C[C@H]2CC[C@@H](C1)N2c1c(F)cc2c(=O)c(C(=O)O)cn(C3CC3)c2c1F | 9.1 µM | 0.17 | 0.61 | 5.8 mg/kg | 3 mg/kg | – | –
14 | Nc1c(F)c(N2CCNCC2)c(F)c2c1c(=O)c(C(=O)O)cn2C1CC1 | – | 0.05 | 0.02 | 0.8 mg/kg | 0.2 mg/kg | 31 mg/kg | 23 mg/kg
15 | NC1CCN(c2c(F)cc3c(=O)c(C(=O)O)cn(C4CC4)c3c2F)CC1 | < 1.38 µM | 0.08 | 0.2 | 4.7 mg/kg | 1.4 mg/kg | – | –
16 | O=C(O)c1cn(C2CC2)c2cc(N3CCN4CCC3C4)c(F)cc2c1=O (configuration not stated) | 8.39 µM | 0.09 | 0.03 | 1 mg/kg | 0.3 mg/kg | 35 mg/kg | 11 mg/kg

Row | Compound | IC50 (DNA gyrase) | MIC [1] | MIC [2] | ED50 (Escherichia coli [3]) | ED50 (Escherichia coli [4]) | ED50 (Streptococcus pneumoniae [5]) | ED50 (Streptococcus pneumoniae [6])
17 | CCN[C@@H]1C[C@H]2CC[C@@H](C1)N2c1nc2c(cc1F)c(=O)c(C(=O)O)cn2C1CC1 | 15.7 µM | 0.53 | 0.6 | 21 mg/kg | 9.1 mg/kg | – | –
18 | N[C@H]1C[C@H]2CC[C@@H](C1)N2c1cc2c(cc1F)c(=O)c(C(=O)O)cn2C1CC1 | 8.08 µM | 0.23 | 0.15 | 9.5 mg/kg | 2 mg/kg | – | –
19 | CN1CC2CCC1CN2c1c(F)cc2c(=O)c(C(=O)O)cn(C3CC3)c2c1F (configuration not stated) | 16.2 µM | 0.15 | 0.13 | < 1.6 mg/kg | < 1.6 mg/kg | – | –
20 | NC1CCN(c2cc3c(cc2F)c(=O)c(C(=O)O)cn3C2CC2)CC1 | 2.32 µM | 0.17 | 0.17 | 15 mg/kg | 1.4 mg/kg | – | –
21 | Nc1c(F)c(N2CCN3CCC2C3)c(F)c2c1c(=O)c(C(=O)O)cn2C1CC1 (configuration not stated) | 14.1 µM | 0.08 | 0.03 | 0.6 mg/kg | 0.2 mg/kg | – | –
22 | Cl.O=C(O)c1cn(C2CC2)c2nc(N3C[C@@H]4CC3CN4)c(F)cc2c1=O | – | 0.26 | 0.03 | 2.2 mg/kg | 1.6 mg/kg | – | –
23 | Br.O=C(O)c1cn(C2CC2)c2cc(N3C[C@@H]4CC3CN4)c(F)cc2c1=O | 4.48 µM | 0.3 | 0.04 | 1.9 mg/kg | 0.2 mg/kg | > 100 mg/kg | 12.5 mg/kg
24 | CN1CC2C[C@@H]1CN2c1c(F)cc2c(=O)c(C(=O)O)cn(C3CC3)c2c1F.Cl | 7.28 µM | 0.17 | 0.09 | 0.9 mg/kg | 0.5 mg/kg | 13 mg/kg | 14 mg/kg
25 | Cl.N[C@@H]1C[C@H]2CC[C@@H](C1)N2c1nc2c(cc1F)c(=O)c(C(=O)O)cn2C1CC1 | 42.8 µM | 0.46 | 0.25 | 2.1 mg/kg | 1.1 mg/kg | 29 mg/kg | 21 mg/kg
26 | Cl.N[C@H]1C[C@H]2CC[C@@H](C1)N2c1nc2c(cc1F)c(=O)c(C(=O)O)cn2C1CC1 | 18.3 µM | 0.4 | 0.79 | 71 mg/kg | 6 mg/kg | – | –
27 | Cl.N[C@@H]1C[C@H]2CC[C@@H](C1)N2c1c(F)cc2c(=O)c(C(=O)O)cn(C3CC3)c2c1F | 8.92 µM | 0.11 | 0.26 | 21 mg/kg | 4 mg/kg | – | –
28 | CCN[C@H]1C[C@H]2CC[C@@H](C1)N2c1cc2c(cc1F)c(=O)c(C(=O)O)cn2C1CC1.F | 41.7 µM | 1.81 | 2.76 | – | – | – | –
29 | Br.Nc1c(F)c(N2C[C@@H]3CC2CN3)c(F)c2c1c(=O)c(C(=O)O)cn2C1CC1 | – | 0.25 | 0.07 | 6.1 mg/kg | 1.1 mg/kg | – | –
30 | O=C(O)c1cn(C2CC2)c2nc(N3CCNCC3)c(F)cc2c1=O | 150 µM | 1.21 | 0.06 | 0.7 mg/kg | 0.4 mg/kg | – | –
31 | O=C(O)c1cn(C2CC2)c2cc(N3CCNCC3)c(F)cc2c1=O [CIPROFLOXACIN] | – | 0.91 | 0.06 | 1.2 mg/kg | 0.3 mg/kg | > 100 mg/kg | 29 mg/kg
